miR-122 sensor – miR-122 inhibition in Huh7 cells; Huh7 miR-122 Renilla luciferase sensor, 48 h; neutral wells = 0, positive control = 100; activation (reporter increase), % at 12.5 µM; 340,000 compounds, 0.3% hits; AID 602342;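 active = mean replicate activation score at least 90 and every replicate individually at or above 90; inconclusive = only one of the two criteria met; inactive = neither criterion met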;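 note: higher luciferase means less miR-122 activity so hits act as miR-122 inhibitors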
ERAP1 inh – ERAP1 (human) enzyme inhibition; recombinant ERAP1, Leu-AMC fluorescence, 60 min; inhibition, % at 10.7 µM; 340,000 compounds, 0.15% hits; AID 652197;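 active = mean replicate inhibition of at least 30%, or all replicates individually reaching that 30% level; inactive = mean below 30% and not every replicate reaching it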
F508del corr – CFTR F508del correction in bronchial cells; CFBE cells, YFP halide quenching; stimulated with forskolin plus potentiator P3; % fluorescence drop versus neutral controls; activity (quench increase), % at 7.58 µM; 350,000 compounds, 0.36% hits; AID 720511;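 active = mean added fluorescence quench of at least 8% versus neutral control, with both replicates also reaching 8%; inconclusive = only one of the mean or replicate conditions met; inactive = mean below 8% and not both replicates reaching 8%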;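 note: cells transiently co-express mutant CFTR-F508del with the halide-sensitive YFP; corrector assay measuring rescue of mutant channel to the surface after 24 h compound exposure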
DENV2 CPE – DENV2-induced cell death inhibition. 350,000 compounds, 1.7% hits. AID 651640. CPE inhibition, % at 9.99 µM. DENV2-infected cells, cytopathic effect rescue, plate reader; in the data active = CPE inhibition above about 20%, passing the limit was not always enough; inconclusive = no clear call, values can overlap the other calls; tested in BHK-21 cells
E-sel inducer – E-selectin induction on HUVECs; P16581; HUVEC E-selectin immunofluorescence imaging; normalized: neutral wells 0, TNF-alpha wells 100; activation, % at 7.58 µM; 260,000 compounds, 0.37% hits; AID 686992;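 active = mean E-selectin-positive cell signal at least 10% of the positive control, reached in at least 60% of replicates, without over 20% cell loss; inconclusive = no rule given, readout overlaps actives, possibly toxicity-flagged; inactive = the rest, including those meeting only one limit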
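Assay system: HUVEC, human umbilical vein endothelial cells / Amount: 3,000 HUVEC/well / Controls: TNF-alpha positive control, DMSO neutral control / Compound dosing: single concentration / Medium: EGM-2 over gelatin coat / Evaluation: percent E-selectin-positive cells / Signal: immunofluorescence imaging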
INS-1E GSIS act – primary screen for activators of insulin secretion dependent on glucose, INS-1E cells, GLuc reporter luminescence; INS-1E GLuc reporter insulin secretion, 2-3 h; activation, % at 16.6 µM; 370,000 compounds, 0.61% hits; AID 743287;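 active = lowest replicate activation of at least 40%, so every replicate reaches that level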
Hits are given with their value; n = inactive; u = inconclusive; x = no result given; [ ] = dose if it differs, or a comment. An excerpt weighted towards active compounds, which were near 2.6% of everything screened.

SMILES	miR-122 sensor	ERAP1 inh	F508del corr	DENV2 CPE	E-sel inducer	INS-1E GSIS act
COc1ccc(CN(C)C[C@@H]2OCCCC[C@H](C)Oc3ccc(NS(=O)(=O)c4c(C)noc4C)cc3C(=O)N([C@@H](C)CO)C[C@H]2C)cc1	x	n	n	n	n	n
COC(=O)[C@H]1[C@H](CO)[C@H]2Cn3c(ccc(/C=C/c4ccccc4)c3=O)[C@H]2N1C(=O)CC1CC1	n	x	n	x	n	n
O=C(C[C@H]1CC[C@H]2[C@@H](COC[C@@H](O)CN2C(=O)c2ccncc2)O1)NCc1cccc(F)c1	n	n	n	n	n	n
C[C@@H](NC(=O)C[C@@H]1CC[C@H]2[C@@H](COC[C@H](O)CN2C(=O)Nc2ccccc2)O1)c1ccccc1	n	n	n	113	n	n
C[C@H]1CCCCO[C@H](CN(C)C(=O)Nc2ccc(C(F)(F)F)cc2)[C@@H](C)CN([C@@H](C)CO)C(=O)c2cc(NC(=O)Nc3ccc(F)cc3)ccc2O1	n	n	8.0	n	n	n
C[C@H](CO)N1C[C@H](C)[C@@H](CN(C)C(=O)c2ccccc2)OCCCC[C@H](C)Oc2ccc(NS(C)(=O)=O)cc2C1=O	n	n	n	n	n	n
Cc1ccc(NC(=O)c2cccs2)cc1NC(=O)c1ccccc1Cl	x	n	n	n	n	167
COc1ccccc1C#Cc1ccc2c(c1)[C@@H]1[C@@H](CCN1S(=O)(=O)c1ccc(F)cc1)[C@@H](CO)N2	x	n	n	29.3	n	n
C[C@H]1CN([C@@H](C)CO)C(=O)c2cccc(NC(=O)C3CCCCC3)c2O[C@H]1CN(C)Cc1ccncc1	n	n	n	u	n	n
COc1ccccc1C(=O)Nc1onc(C)c1C#N	x	n	18	n	n	x
Cc1ccc(CNC(=O)c2ccc3c(=O)c(O)c(-c4ccc(C)cc4)[nH]c3c2)cc1	n	n	14	x	n	n
c1cnc2c(c1)ncc1cscc12	x	n	n	n	n	n
CCN(C[C@H]1[C@@H](c2ccccc2)[C@H](CO)N1CC1CC1)C(=O)c1ccccn1	n	n	n	25	n	n
COc1cccc(C#Cc2ccc3c(c2)[C@@H]2[C@@H](CCN2S(=O)(=O)c2ccccc2)[C@@H](CO)N3)c1	x	n	n	44.9	n	n
C[C@H](CO)N1C[C@H](C)[C@@H](CN(C)Cc2ccc(Cl)c(Cl)c2)Oc2c(NC(=O)C3CC3)cccc2C1=O	114[16.7 µM]	n	n	n	n	n
COc1cccc(NC(=O)N2CC(=O)N3[C@H](C2)[C@@H](c2ccc(C#CC4CCCC4)cc2)[C@@H]3CO)c1	x	n	n	38	n	n
Cc1ccc(-c2ccc3c(c2)O[C@H](CN(C)C(=O)CN(C)C)[C@@H](C)CN([C@H](C)CO)S3(=O)=O)cc1	n	n	n	n	n	n
ClC(CCN1CCN(Cc2ccccc2)CC1)c1ccccc1 (stereo not drawn)	x	n	n	31	u	n
COc1ccc(CN2CCCC(N3CCN(c4cccc(Cl)c4)CC3)C2)cc1OC (stereo not drawn)	n	n	n	u	x	n
N#Cc1c(Nc2ccccc2)sc(C(=O)c2ccc(F)cc2)c1N	x	x	x	x	x	n
Cc1ccc(NCC(=O)N/N=C/c2cccc(Br)c2)cc1	n	n	n	30.8	n	n
O=C(COC(=O)Cc1ccc(Cl)cc1Cl)NCCC1=CCCCC1	n	n	n	n	n	n
COc1ccc(C(=O)Nc2ccnn2C2CCN(C(=O)c3cnsn3)CC2)cc1	n	n	n	40	n	n
C[n+]1ccccc1/C=C/c1ccc2ncccc2c1	n	40	n	n	n	n
O=C(NC[C@H]1[C@H](c2ccccc2)[C@@H](CO)N1Cc1cccnc1)c1ccccn1	n	n	n	38	n	n
CCCCCc1cc(=O)oc2c(C(CCN3CCCCC3)c3cc(OC)c(OC)c(OC)c3)c(OC)cc(OC)c12 (stereo not drawn)	n	x	n	n	n	59
CN1C(=O)c2cc(NC(=O)Cc3cccs3)ccc2OC[C@H]2O[C@@H](CC(=O)NCC3CCCCC3)CC[C@@H]21	n	n	n	n	n	n
C[C@H]1CCCCO[C@H](CN(C)C(=O)Cc2ccccc2)[C@@H](C)CN([C@@H](C)CO)C(=O)c2cc(N(C)C)ccc2O1	n	x	10.8	x	n	n
C[C@H](CO)N1C[C@H](C)[C@@H](CN(C)C(=O)c2ccc3c(c2)OCO3)Oc2cc(C#Cc3ccccc3F)ccc2S1(=O)=O	n	n	n	n	n	n

Compound activity as filed in PubChem.
